# A number with no mark means an inactive call.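 How the source made its calls: active means growth inhibition above 25% in both replicates, a cutoff set 3 SD above the mean; inconclusive means above 25% in only one replicate; inactive means the rest.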
# Assay: S. cerevisiae growth inhibition in permissive medium (OD615), pilot counter-assay for S. cerevisiae lifespan shortening project, permissive growth control (AID 705)
# Details: OD615, 24 h, at 10 µM, hits give high values
# How it was run: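 System – S. cerevisiae with engineered DeaD lifespan system · Buffer or medium – SC raffinose/galactose permissive medium · Schedule – cells pre-grown 4 h, then 24 h compound exposure, 30 °C humidified · Technique – culture turbidity as optical density at 615 nm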
row,SMILES,growth inhibition [%]
1,Cc1nccn1-c1c2c(c(C#N)c3nc4ccccc4n13)CCC2,-8.38
2,CCOC(=O)c1ccc(N=c2sc(C(=O)OC)cc(=O)n2CCCN2CCOCC2)cc1,-4.99
3,Cc1ccccc1-n1c(Cn2c(=O)sc3ccccc32)nnc1SCC(=O)Nc1nccs1,-3.9
4,Cc1cc(S(=O)(=O)N2CCN(c3ccc(F)cc3)CC2)c(C)s1,-13.9
5,Cc1cccc(-n2c(Cc3cc(=O)[nH]c(=O)[nH]3)nnc2SCC(=O)NCC2CCCO2)c1 (centres undefined),-2.17
6,CCOc1ccccc1Nc1ncnc2c1cnn2-c1ccccc1,-6.82
7,CCC(C(=O)N1CC2(C)CC1CC(C)(C)C2)N1C(=O)c2ccccc2C1=O (centres undefined),-2.71
8,CCN(CC)S(=O)(=O)c1ccc(C2CNC(=O)C2)cc1 (centres undefined),-6.66
9,CC(CNCc1ccc2c(c1)OCO2)NCc1ccc2c(c1)OCO2 (centres undefined),-14
10,CCCC(c1c(C)n(C)n(-c2ccccc2)c1=O)c1c(C)n(C)n(-c2ccccc2)c1=O,-9.58
11,CN1CCCc2cc3c(C(F)(F)F)cc(=O)oc3nc21,-5.06
12,O=C1CCCC2=C1C1(O)C(=O)c3ccccc3C1(O)O2 (centres undefined),-7.89
13,Clc1ccc(CSc2nnc(-c3cccnc3)n2Cc2ccco2)c(Cl)c1,1.24
14,O=C(Cn1cc2c(n1)CCCCC2)NC1CCN(Cc2ccccc2)CC1,-6.81
15,CCCn1c(C(O)c2ccc3c(c2)OCO3)nc2ccccc21 (centres undefined),1.37
16,Cn1c(SCC(=O)Nc2ccc(F)cc2F)nnc1-c1cccnc1,-13.9
17,COc1ccccc1-c1nc2n(n1)C(c1ccccc1Cl)C(C(N)=O)=C(C)N2 (centres undefined),-11.6
18,COc1ccc(Nc2ccc3c(c2)=NC2(CCCCC2)[N+]=3[O-])cc1,-9.92
19,O=C(CNS(=O)(=O)c1ccc(C(=O)N2CCCCC2)cc1)N1CCCCC1,-11.9
20,COc1ccccc1N1CCN(c2cc(=O)n(-c3ccc(Cl)cc3)c(=O)[nH]2)CC1,-5.8
21,CCCCNC(=O)CS(=O)Cc1nc(-c2cccc(C)c2)oc1C (centres undefined),-13.2
22,c1ccc(COc2ccc(Nc3ncnc4nc[nH]c34)cc2)cc1,-2.53
23,Cc1nnc(Sc2nc3c(c(=O)[nH]c(=O)n3C)n2CCc2ccccc2)s1,-17.6
24,CCSC1=N/C(=C\c2ccc(C(=O)O)cc2)C(=O)S1,-3.9
